Screening results: PubChem, several laboratories
Shown are actives, neighbours in structure and some others; about 2.5% of the full set was active somewhere.
TbHK1 inh: T. brucei hexokinase 1 inhibition. inhibition, % at 10 µM. 0.11% of 220,000 active. recombinant TbHK1, G6PDH-coupled NADH A340;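 active means inhibition of 50% or more in the single-dose primary screen; inactive means inhibition below 50%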
PGE2 EP2 inh: blocks the human prostaglandin E2 receptor EP2; P43116; AID 1422; inhibition, % at 25 µM; 0.52% of 260,000 active; C6 glioma cells expressing human EP2, cAMP TR-FRET; cells stimulated with saturating PGE2;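 active means percent inhibition above 40 after rounding to a whole number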;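 further: rat C6 glioma host cells with rolipram phosphodiesterase inhibitor present; the protocol text gives 20 µM as final concentration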
Target sequence (P43116 whole entry, looked up): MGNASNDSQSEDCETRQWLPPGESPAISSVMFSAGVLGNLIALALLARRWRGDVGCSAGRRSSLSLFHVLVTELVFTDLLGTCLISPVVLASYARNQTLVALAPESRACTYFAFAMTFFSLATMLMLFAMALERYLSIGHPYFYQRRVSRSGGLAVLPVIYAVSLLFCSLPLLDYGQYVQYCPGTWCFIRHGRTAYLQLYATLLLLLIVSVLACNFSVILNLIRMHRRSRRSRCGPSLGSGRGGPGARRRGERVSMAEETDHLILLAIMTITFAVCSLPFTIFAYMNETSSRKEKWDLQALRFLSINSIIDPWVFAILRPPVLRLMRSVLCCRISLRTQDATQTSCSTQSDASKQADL
HKDC1 inhibitor: blocks human hexokinase HKDC1 activity. inhibition, % at 20 µM. recombinant HKDC1, G6PDH/diaphorase resazurin coupled fluorescence. 0.16% of 340,000 active. Q2TB90. AID 493160;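 active means inhibition above about 35% when tested at 20 µM, limit read from the data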;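 further: plate controls were DMSO wells with enzyme for no effect and DMSO wells lacking enzyme for full effect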
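Material – in-house recombinant HK5 (HKDC1) enzyme · Quantity – HKDC1 at 5 µg/mL · Buffer or medium – pH 8.0 Tris buffer with 10 mM MgCl2 · Reagent – glucose with 1 mM ATP · Dosing – single 20 µM dose · Times – reaction time 90 min, room temperature, protected from light · Technique – resorufin fluorescence at 613 nm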
EP2 mod: modulators of human EP2 prostaglandin E2 receptor; AID 940; induction, % at 25 µM; EP2-expressing cells, cAMP HTRF FRET, PGE2 co-stimulation; 0.83% of 260,000 active; P43116;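 active means compounds whose cAMP rise, as percent of the full-agonist control response, exceeds 60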;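 further: rat C6 glioma line stably carrying human EP2 under a CMV promoter; the protocol text gives 20 µM as final concentration; 100% = response of wells given 1 µM PGE2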
PHOSPHO1 block: inhibitors of human PHOSPHO1 phosphatase. AID 1565. 1.1% of 290,000 active. recombinant PHOSPHO1, absorbance phosphatase assay. inhibition, % at 13.3 µM. Q8TCT1; in the data active means inhibition above about 60%
PfG6PD inh: PfG6PD (Plasmodium falciparum) enzyme inhibition; PfGluPho enzyme, NADPH resazurin-diaphorase fluorescence; inhibition, % at 20 µM; 0.78% of 350,000 active; AID 504690;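 active means inhibition reaching at least a set limit at 20 µM in the primary screen, cut at about 59% in these data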;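 further: 0% = DMSO wells with substrate and 100% = DMSO wells lacking glucose-6-phosphate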
Numbers without * were called inactive; / = no result shown.

SMILES	TbHK1 inh	PGE2 EP2 inh	HKDC1 inhibitor	EP2 mod	PHOSPHO1 block	PfG6PD inh
CC(=O)c1ccc(OCC(O)Cn2c[n+](C)c3cc(C)c(C)cc32)cc1 (stereo not drawn)	/	9	/	-27	/	/
Nc1ccccc1Sc1ccccc1[N+](=O)[O-]	-8	11	-8	61*	10	22
Cc1cc2c(cc3c(=O)n(CC(=O)NCCCN4CC(C)CC(C)C4)ncn32)s1 (stereo not drawn)	/	/	-2	/	69*	3
CCOc1ccccc1NC(=O)C1CCCN(c2c3c(nc4ncnn24)CCC3)C1 (stereo not drawn)	/	7	/	7	/	/
CC(C)n1c(SCC(=O)NC2CC2)nnc1-c1ccco1	/	/	-5	/	66*	3
CCNC(=S)NNC(=O)c1ccc(OC(F)F)cc1	-7	5	-8	-15	73*	-2
O=C(CSc1nnc(COc2ccc(Cl)cc2)n1Cc1ccco1)c1ccccc1F	4	11	1	45	96*	-3
CCOc1ccccc1NC(=O)c1nc(-c2ccccc2)oc1C	-5	6	-2	63*	6	11
CCOCCCNC(=O)Cn1nc(-c2ccco2)cc(N)c1=O	/	1	/	8	/	/
CNc1ncccc1CN1CCc2cc(OC)c(OC)cc2C1c1ccccc1F (stereo not drawn)	/	7	/	39	/	/
Cc1cc(C)c2c(n1)sc1c(=O)[nH]c(=O)[nH]c12	/	10	/	4	/	/
CCOc1ccc(CN2CCc3c(nc(N4CC(C)OC(C)C4)[nH]c3=O)C2)cc1 (stereo not drawn)	/	/	/	-2	/	/
CCOc1ccccc1NC(=O)CSc1nnc(-c2ccccc2)n1C	/	10	/	14	/	/
Cc1ccc(C(=O)Nc2sc3c(c2C(N)=O)CCCC3)cc1Cl	/	11	/	-77	/	/
Cn1cccc1Cc1nnc(SCC(=O)N2CCN(c3ccccc3)CC2)n1-c1ccc(F)cc1	-10	1	-4	-5	70*	17
Cc1ccc2oc(=O)n(CCOc3ccccc3Cl)c2c1	2	9	5	42	-9	-16
CC1CCN(C(=O)CSc2nncn2-c2ccccn2)CC1	-1	6	-4	0	74*	35
CCCC(c1nnnn1C(C)(C)C)N(Cc1ccccc1OC)Cc1cc2cc(C)ccc2[nH]c1=O (stereo not drawn)	/	10	/	72*	/	/
CC1=NN(c2ccc(C)cc2)C(=O)/C1=C/c1ccc(-c2cc([N+](=O)[O-])ccc2O)o1	/	/	18	/	8	6
O=S(=O)(O)c1ccc2c(N=Nc3cccc4ccccc34)c(O)c(S(=O)(=O)O)cc2c1	/	57*	/	-17	/	/
CN(C)c1ccc(NC(=O)CSc2nnc(-c3cccs3)n2Cc2ccco2)cc1	-4	6	16	25	90*	12
CS(=O)(=O)c1ccccc1C(=O)N1CCN(Cc2ccccc2)CC1	-2	4	-5	-17	73*	8
COc1ccccc1-n1cnnc1SCC(=O)c1cc(C)n(Cc2cccs2)c1C	-9	2	0	17	63*	-17
C=CCn1c(-c2cccc(OCC)c2)n[nH]c1=S	-3	3	-7	17	-45	19
O=C(O)CCCCCCC1C(=O)NC(=O)N1CCC(O)C1CCCCC1 (stereo not drawn)	1	9	-1	106*	4	0
SMILES	TbHK1 inh	PGE2 EP2 inh	HKDC1 inhibitor	EP2 mod	PHOSPHO1 block	PfG6PD inh
C=CCOC(=O)C1=C(C)NC(SCC(=O)Nc2nccs2)=C(C#N)C1c1cccs1 (stereo not drawn)	-8	14	0	20	62*	-23
COc1cc(C(=O)Nc2sc3c(c2C(=O)O)CCC3)cc(OC)c1OC	/	/	3	/	2	7
Nc1nc(O)c(N=Nc2ccc(S(N)(=O)=O)cc2)c(=O)[nH]1	/	/	-5	/	9	19
N=c1sccn1CC(=O)O	/	11	/	-21	/	/
COc1ccccc1-n1c(CNC(=O)COc2ccccc2)n[nH]c1=S	-4	5	2	17	82*	44
O=[N+]([O-])c1ccc2c(c1)N([O-])C1(CCCCC1)[N+]2=O	-6	14	23	-46	8	60*
COc1ccc(C(NC(=O)C(C)C)c2nccn2C)cc1OC (stereo not drawn)	/	/	/	14	/	/
Cn1c(=O)c2c(nc(SCC(=O)O)n2Cc2cc3c(cc2Cl)OCO3)n(C)c1=O	2	10	0	2	64*	27
CCC(=O)N1CCNC(=O)C1CC(=O)OC (stereo not drawn)	/	8	/	-30	/	/
COc1ccc(CNc2nc3ccccc3n2CCN2CCOCC2)c(OC)c1	/	11	/	-34	/	/
CCS(=O)(=O)c1cc([N+](=O)[O-])c(Br)s1	/	74*	/	-119	/	/
